Assay results of several laboratories.
Each line is one published result; the experiments were not run side by side.
Target: Tyrosine-protein kinase Blk (BLK, Homo sapiens, UniProt P51451)

Structure (SMILES)	read-out	technique	concentration	remaining binding
O=C(c1ccc(Nc2nccc(-c3cc4ccccc4s3)n2)cc1)N1CCC(N2CCCC2)CC1	binding	competition with immobilised ligand	1 µM	100%
CC1CCCN1c1nccc(-c2cnn3ncccc23)n1 (stereo not shown)	binding		1 µM	100%
O=C(NCC1CCOCC1)c1n[nH]cc1NC(=O)c1c(F)cccc1F	binding	competition with immobilised ligand	1 µM	100%
CN(C)c1nccc(-c2cnn3ncccc23)n1	binding		1 µM	100%
Cn1nc(C(F)(F)F)cc1-c1cnc(N2CCc3cc(S(=O)(=O)Nc4c(F)cc(Cl)cc4F)cc(N4CCCC4=O)c32)nc1	cell-free assay	competition with immobilised ligand	1 µM	100%
COc1ccnn2ncc(-c3ccnc(N(C)C)n3)c12	binding		1 µM	100%
Nc1ncc2c(n1)-c1c([nH]c3ccc(C#CC4CC4)cc13)CCCC2	binding	competition with immobilised ligand	1 µM	100%
Cc1nc(C2CCN(C(=O)c3ccc(OC(F)(F)F)cc3N)CC2)c2ncc(N3CCN(C)CC3)cc2n1	cell-free assay	competition with immobilised ligand	1 µM	97%
CNC(=O)[C@@H]1CC[C@@H](n2c(-c3ccc4cnccc4c3)nc3ccc(C(=O)NCc4cccc(C(N)=O)c4)cc32)C1	binding	competition with immobilised ligand	1 µM	91%
Cc1cnn2ncc(-c3ccnc(N(C)C)n3)c2c1	binding		1 µM	28%
O=C(NCCCN1CCOCC1)c1ccc(Nc2ncc(Cl)c(-c3ccc(Cl)s3)n2)cc1	binding	competition with immobilised ligand	1 µM	100%
COc1ccc2c(O[C@@H]3C[C@H]4C(=O)N[C@]5(C(=O)O)CC5/C=C\CCCCC[C@H](NC(=O)OC5CCCC5)C(=O)N4C3)cc(-c3csc(NC(=O)C(C)C)n3)nc2c1C (stereo partly shown)	cell-free assay	competition with immobilised ligand	1 µM	97%
C[C@H]1CCN(c2nccc(-c3cnn4ncccc34)n2)C1	binding		1 µM	100%
COc1ccc2c(c1)O[C@H](c1ccc(OC)c(OC)c1)C[C@@H]2NC(=O)C1(c2ccc3c(c2)OC(F)(F)O3)CC1	cell-free assay	competition with immobilised ligand	1 µM	100%
CN(CCCC(F)(F)F)c1nccc(-c2cnn3ncccc23)n1	binding		1 µM	91%
CCN1CCN(Cc2ccc(C(=O)Nc3ccc(C)c(Oc4ccc5c(c4)CC(=O)N5)c3)cc2C(F)(F)F)CC1	binding	competition with immobilised ligand	1 µM	93%
N[C@H]1CCN(c2nccc(-c3cnn4ncccc34)n2)C1	binding		1 µM	100%
Cc1c(C(=O)O)cc(-c2ccc(C3CCNCC3)cc2)c2ccc(-c3ccc(C(F)(F)F)cc3)cc12	cell-free assay	competition with immobilised ligand	1 µM	100%
O=C(c1ccc(Nc2ncc(Cl)c(-c3cc4ccccc4s3)n2)cc1)N1CCC(N2CCCC2)CC1	binding	competition with immobilised ligand	1 µM	100%
C[C@@H](c1ccc(-n2cnc3c(N)ncnc32)cc1)N1CCc2nn(C)c(Cc3ccccc3)c2C1=O	binding	competition with immobilised ligand	0.1 µM	89%
CO[C@@H](C)c1c(Nc2ccc([C@H](N(C)C(=O)C3CCS(=O)(=O)CC3)C(F)(F)F)cc2)cnc2cc(Cl)nn12	cell-free assay	competition with immobilised ligand	1 µM	87%
C=CC(=O)N1CCC(C(=O)NCC(=O)N2CCN(c3nc(-c4cnc(N)nc4C(F)F)nc(N4CCOCC4)n3)CC2)CC1	binding	competition with immobilised ligand	1 µM	100%
